# Compound activity deposited in PubChem BioAssay by several laboratories.
# Shown are actives, neighbours in structure and some others; about 9.8% of the full set was active somewhere.
# Rad51 HR inh = blocks human Rad51 in homologous recombination; hRad51 DNA strand exchange, fluorescence dequenching; Q06609; hit rate 0.085% among 200,000; inhibition, % at 10 µM; AID 1385;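 active = inhibition above 40% at the single screening dose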;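 note: 0% = DMSO control wells and 100% = blanks with heterologous ssDNA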
#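 Assay system: Human Rad51 nucleoprotein filaments preassembled on unlabelled ssDNA | Reagent: Donor/quencher-labelled 47-bp dsDNA substrate | Doses: One concentration, 10 µM final | Times: 37 °C 15-min filament assembly, 30-min compound preincubation, 15-min exchange | Technique: Fluorescein emission 520 nm, excitation 485 nm | Benchmarks: Plate control and blank wells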
# Calpain2 inh = calpain II (pig) inhibition; purified calpain II, fluorogenic peptide substrate, 30 min; inhibition, % at 16 µM; hit rate 0.37% among 220,000; AID 1236;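 active = inhibition above about 50%, limit read from the data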
# L major viab = Leishmania major promastigote growth inhibition. Leishmania major promastigotes, resazurin fluorescence viability. inhibition, % at 10 µM. hit rate 9% among 200,000. AID 1063; in the data active = inhibition above about 50%;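 note: promastigotes grown with compound for 44 hours at 28 °C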
# PMI act = activators of human phosphomannose isomerase; P34949; purified human PMI, coupled resazurin fluorescence, 20 min; stronger effect = higher value; 1 = vehicle control, 0 substrate-free wells; activation factor at 20 µM; hit rate 0.005% among 190,000;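 active = activation factor of 2 or more at 20 µM, relative to plate controls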
# Target sequence (P34949 whole entry, looked up): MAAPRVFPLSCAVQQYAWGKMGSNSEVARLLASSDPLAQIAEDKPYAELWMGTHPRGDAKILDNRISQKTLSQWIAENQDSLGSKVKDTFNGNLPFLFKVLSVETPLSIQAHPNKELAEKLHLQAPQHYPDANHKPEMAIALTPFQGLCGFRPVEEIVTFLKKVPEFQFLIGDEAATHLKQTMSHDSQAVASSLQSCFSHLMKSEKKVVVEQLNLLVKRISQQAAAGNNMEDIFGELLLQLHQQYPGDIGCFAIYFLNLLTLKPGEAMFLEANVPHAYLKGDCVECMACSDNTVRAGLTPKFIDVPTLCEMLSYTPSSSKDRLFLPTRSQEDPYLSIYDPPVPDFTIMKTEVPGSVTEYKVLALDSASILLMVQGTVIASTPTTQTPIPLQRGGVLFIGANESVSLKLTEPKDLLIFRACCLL
# WT yeast gro inh = growth inhibition of WT yeast, mitochondrial fusion screen; mitochondrial fusion phenotypic screen, WT strain; inhibition, % at 10 µM; hit rate 2.1% among 190,000; AID 1362; in the data active = inhibition above about 58%; tested in S. cerevisiae
# PMI act hi M6P = activators of human phosphomannose isomerase at near-saturating mannose 6-phosphate; coupled PMI enzyme assay, resazurin fluorescence, 20 min; stronger effect = higher value; 1 = untreated enzyme, 0 = substrate-free blank; hit rate 0.34% among 190,000; P34949; activation factor at 20 µM;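 active = activation factor of 2 or more at 20 µM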
#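 Test system: human phosphomannose isomerase with PGI, G6PDH, diaphorase coupling enzymes / Doses: 20 µM compound, 1% DMSO / Times: enzyme reaction with compound 20 min at room temperature / Measured by: Diaphorase-driven resazurin-to-resorufin fluorescence, excitation 544, emission 590 nm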
# An asterisk follows results filed as active; . = no result given.
SMILES,Rad51 HR inh,Calpain2 inh,L major viab,PMI act,WT yeast gro inh,PMI act hi M6P
S=C(NCC1CCCO1)NC12CC3CC(CC(C3)C1)C2 (centres undefined),7,22,62*,1,68*,1
Cc1csc(NC(=O)c2ccc(S(=O)(=O)N3CCCC3)cc2)n1,.,-23,.,.,.,.
C=CCC(COCc1ccccc1)NS(=O)(=O)c1ccccc1Br (centres undefined),-2,29,.,.,.,.
Cc1cc(C(=O)COc2cccnc2[N+](=O)[O-])c(C)n1-c1ccccc1,1,16,51*,0.7,5,0.5
COc1ccc(-c2nc(-c3cccc(C)c3)no2)cc1OC,-2,-14,-1,1,-2,1
O=C(N/N=C/c1cc([N+](=O)[O-])ccc1O)c1ccc2c(c1)OCCO2,2,-25,98*,1,13,1.2
CC(=O)N1CCCc2cc(S(=O)(=O)Nc3ccc(C)cc3C)ccc21,.,33,-2,0.8,2,0.8
COP(=O)(OC)c1nc(-c2ccccc2)oc1N1CCOCC1,8,-225,51*,1,11,1.1
Cc1ccc(CSCC(=O)NN=C2CCN(C)CC2)cc1,-11,22,-4,0.9,10,0.7
CCCCC(=O)Nc1nc(C)c(-c2csc(Nc3ccccc3OC)n2)s1,-4,-34,95*,0.9,13,0.8
CCCN(CCC)C(=S)NC(=O)c1ccc(-c2ccccc2)cc1,6,50*,3,0.9,68*,0.9
Cc1ccc(NC(=O)c2ccc(CNc3c(N4CCC(C)CC4)c(=O)c3=O)cc2)cc1,-6,2,.,.,.,.
Cc1nn(-c2ccccc2)c(Cl)c1/C=N/NC(=O)CCNc1n[nH]c(=O)[nH]c1=O,.,-11,.,.,.,.
O=C(Nc1ccc(C(F)(F)F)cc1)c1cnc(N2CCN(c3ccccn3)CC2)c2ccccc12,5,-312,-1,1,12,1
CCCCN(CCCC)CCNC(=O)CSCc1ccc(C)cc1,-18,8,83*,0.9,-5,0.9
O=C(Nc1nc(-c2ccccc2)cs1)C1COc2ccccc2O1 (centres undefined),-4,7,3,0.9,-6,0.9
Cc1ccc(CN2CCN(/N=C/c3ccc(C(=O)O)cc3)CC2)c(C)c1,-24,-12,6,1,-1,1
C/C(=N\NC(=O)c1nonc1N)c1cccs1,-3,31,-1,1,20,1
CC1CN(c2cc(-c3ccccc3)c3ccccc3n2)CC(C)O1 (centres undefined),14,-153,100*,0.9,76*,0.9
COc1cccc(-n2nc(C#N)c(Cl)cc2=O)c1,12,-33,100*,1.3,77*,1.1
O=C(CCN1C(=O)C2C3C=CC(C3)C2C1=O)NCCN1CCCc2ccccc21 (centres undefined),-8,-5,-1,1.5,22,2.1*
O=C(NCC1CCCO1)C(=O)NCC(c1ccco1)N1CCN(c2ccccc2F)CC1 (centres undefined),11,-9,53*,1.6,6,1.9
CC(C)(CSc1ncccn1)NS(=O)(=O)c1ccccc1,-3,-18,-1,1,6,1
CC(C)N(C(=S)NC1CC2CCC1C2)c1ccccc1 (centres undefined),19,-11,15,1,65*,1
CCC(=O)c1ccc(OCC(O)CN2CCOCC2)cc1 (centres undefined),2,-12,-6,0.8,2,0.9
SMILES,Rad51 HR inh,Calpain2 inh,L major viab,PMI act,WT yeast gro inh,PMI act hi M6P
Cc1cc(C)n2ncc(/C(N)=N/OC(=O)Nc3ccc(Cl)cc3)c2n1,-14,21,.,.,.,.
CN(C)C(=O)C(=O)c1c(-c2ccccc2)cc2ccccn12,10,54*,-1,0.9,-4,0.9
CCOc1ccc2nc(NC(=O)C3CCCN(S(=O)(=O)c4cccs4)C3)sc2c1 (centres undefined),3,-159,55*,0.8,42,0.8
COc1ccccc1CNC(=O)CSc1ccc(-c2cccs2)nn1,-1,-12,75*,1,0,1.1
CC(C)c1nc(SCC(=O)c2c[nH]c3ccccc23)n[nH]1,-20,13,.,.,.,.
COc1ccc2sc(N(CCCN(C)C)C(=O)c3nc4ccccc4s3)nc2c1,13,19,-1,1,9,1
O=C(NC(=S)NCC1CCCO1)c1ccc([N+](=O)[O-])cc1 (centres undefined),-8,-11,52*,1,4,1
COc1ccc(N2CCN(C(=O)c3ccc(Br)cc3)CC2)c([N+](=O)[O-])c1,-5,20,0,0.9,69*,0.9
